Data set [1] relates to Plasmodium falciparum. Briefly: Antiparasitic activity against Plasmodium falciparum infected in human Erythrocyte assessed as inhibition of merozoite egress from human Erythrocyte measured for 8 hrs by flow cytometry analysis. It counts as functional, organism-based. The procedure, abridged:
(§1)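 P. falciparum cultured in human RBCs, RPMI 1640 with 25 mM HEPES, 2.5% Albumax II, 100 μM hypoxanthine, 37 °C, 5% O2/5% CO2. Sorbitol-synchronized, plasmion-enriched late schizonts at 2% hematocrit, 1% parasitemia exposed to compound for 8 h. Fixed in glutaraldehyde, permeabilized, RNase-treated, stained with YOYO-1. Ring parasitemia by flow cytometry (100,000 events) vs DMSO. Triplicate; IC50 from 16 concentrations, 180 to 0.8 μM.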
(In general: In flow cytometry, cells or beads pass a laser one at a time.)

The test system of data set [2] is Subtilisin-like protease 1 (Plasmodium vivax). Kind of data set: Binding affinity to Plasmodium vivax SUB1 using Dabsyl-KLVGADDV-SLA-EDANS as substrate using catalytic domain assessed as bound half life by jump dilution assay.
Data set [3] can be described thus: Metabolic stability in human serum measured after 24 hrs by LC-MS analysis. Particulars: read-out: Stability. Format: ADME, cell-free. A digest of the protocol:
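Pooled human serum prewarmed 20 min at 37 °C; peptide added to 0.6 mM final. Aliquots taken over 0-24 h and proteins precipitated with MeCN/H2O/formic acid. Supernatant lyophilized and analysed by LC-SWATH-MS. Intact peak area expressed as % of the 0 h value. Two independent experiments in duplicate, mean ± SEM.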

Data set [4] deals with Subtilisin-like protease 1 (Plasmodium vivax). Briefly: Binding affinity to Plasmodium vivax SUB1 using Dabsyl-KLVGADDV-SLA-EDANS as substrate using catalytic domain assessed as dissociation constant (Koff) by jump dilution assay.
Data set [5] deals with Plasmodium falciparum. Kind of data set: Antiparasitic activity against Plasmodium falciparum infected in human Erythrocyte assessed as inhibition of merozoite egress from human Erythrocyte at 100 uM measured for 8 hrs by flow cytometry analysis relative to control. It counts as functional. The procedure, abridged:
as §1

A short description of data set [6]: Inhibition of full length recombinant Plasmodium vivax SUB1 expressed in Drosophila S2 cells using Dabsyl-KLVGADDV-SLA-EDANS as substrate measured every 2 mins for 1 hr by FRET assay.
The target in data set [7] is T1, Subtilisin-like protease 1 (Plasmodium falciparum, UniProt O61142).
T1 sequence (O61142 whole entry): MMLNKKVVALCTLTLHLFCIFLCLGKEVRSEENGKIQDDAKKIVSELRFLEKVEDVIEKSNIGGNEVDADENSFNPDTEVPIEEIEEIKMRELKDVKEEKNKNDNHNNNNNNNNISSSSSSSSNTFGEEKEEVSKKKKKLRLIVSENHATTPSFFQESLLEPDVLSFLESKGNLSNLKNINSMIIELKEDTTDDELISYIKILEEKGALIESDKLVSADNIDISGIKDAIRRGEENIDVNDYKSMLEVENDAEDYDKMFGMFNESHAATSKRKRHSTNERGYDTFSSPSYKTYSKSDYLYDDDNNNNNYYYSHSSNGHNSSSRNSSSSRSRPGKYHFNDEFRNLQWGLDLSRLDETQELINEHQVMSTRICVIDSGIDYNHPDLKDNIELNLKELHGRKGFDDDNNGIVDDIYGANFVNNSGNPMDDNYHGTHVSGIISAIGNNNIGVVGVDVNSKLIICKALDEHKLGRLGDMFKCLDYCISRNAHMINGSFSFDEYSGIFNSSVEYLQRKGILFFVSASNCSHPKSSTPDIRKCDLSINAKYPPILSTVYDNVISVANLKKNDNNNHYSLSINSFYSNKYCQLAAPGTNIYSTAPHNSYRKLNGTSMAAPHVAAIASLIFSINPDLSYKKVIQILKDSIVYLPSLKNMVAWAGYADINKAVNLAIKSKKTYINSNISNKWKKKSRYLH
Kind of data set: Inhibition of full length recombinant Plasmodium falciparum SUB1 using Dabsyl-KLVSADNIDIS-EDANS as substrate measured every 2 mins for 1 hr by FRET assay.

Data set [8] can be described thus: Selectivity ratio of IC50 for inhibition of full length recombinant Plasmodium vivax SUB1 expressed in Drosophila S2 cells using Dabsyl-KLVGADDV-SLA-EDANS as substrate to IC50 for inhibition of full length recombinant Plasmodium falciparum SUB1 using Dabsyl-KLVSADNIDIS-EDANS as substrate.
Data set [9] relates to Subtilisin-like protease 1 (Plasmodium vivax). Briefly: Binding affinity to Plasmodium vivax SUB1 catalytic domain assessed as thermal stabilization by measuring change in melting temperature by differential scanning fluorimetry. (Differential scanning fluorimetry follows unfolding on heating by fluorescence.)
For data set [10], the system named is Plasmodium falciparum. Briefly: Antiparasitic activity against Plasmodium falciparum infected in human Erythrocyte assessed as inhibition of merozoite egress from human Erythrocyte at 25 uM measured for 8 hrs by flow cytometry analysis relative to control. Format: functional. The procedure, abridged:
as §1

Data set [11] concerns the target T1, Subtilisin-like protease 1. Kind of data set: Inhibition of Plasmodium falciparum SUB1 assessed as inhibition constant.

pIC50, pKi: −log10 of the molar value. Active and inactive are the calls of the source. The calls are words filed in the database; no cut-off is given here. Numbered stars: 1 amine (or outer) side, 2 acyl side, 3 side chain; on linkers, the order of the positions; unused ones are H or OH. Square brackets hold non-standard residues; d marks the D form. Peptide text beside a SMILES is read from it. * marks the point of attachment. Ala(1H-tetrazol-5-yl) = N[C@@H](Cc1nnn[nH]1)C(=O)O; Asp(3,3-Me2) = CC(C)(C(=O)O)[C@H](N)C(=O)O; X3 = NC(=O)CC[C@H](N[*:1])C(=O)C(=O)[*:2]; Gly(cPent) = N[C@H](C(=O)O)C1CCCC1; X1 = C[C@H](N[*:1])C(=O)C(=O)[*:2]; tBuAla = CC(C)(C)C[C@H](N)C(=O)O; Pentanoyl(4-Me) = CC(C)CCC(=O)*; Cha = N[C@@H](CC1CCCCC1)C(=O)O; Chg = N[C@H](C(=O)O)C1CCCCC1; Phg = N[C@H](C(=O)O)c1ccccc1; Tle = CC(C)(C)[C@H](N)C(=O)O; OAll = C=CCO*

`C[C@@H](NC[C@@H](O)[C@H](Cc1ccccc1)NC(=O)c1ccc(C(=O)N2CCN(C)CC2)cc1)c1ccccc1`: the pIC50 in the data set on Plasmodium falciparum [1] was 8.96.
For the compound `C=CCOC(=O)CC[C@H](NC(=O)[C@H](CC(=O)O)NC(=O)C(=O)[C@H](C)NC(=O)[C@H](C)NC(=O)[C@@H](NC(=O)[C@@H](NC(C)=O)[C@@H](C)CC)[C@@H](C)O)C(N)=O` (Ac-ITA[X1]DE(OAll)-NH2), the T1/2 in [2] amounted to 10 min. Also, in data set [3], the remaining at 24 h is ~95%. Also, the K in [4] worked out at 0.074 min⁻¹. Further, the inhibition at 100 µM in the data set with Plasmodium falciparum [5] is 13%. Further, the pIC50 in data set [6] was 6.74; in data set [7] it was 5.71. The Ratio IC50 in [8] came out at 9.
With `C=CCOC(=O)CC[C@H](NC(=O)[C@H](Cc1nnn[nH]1)NC(=O)C(=O)[C@H](C)NC(=O)[C@H](C)NC(=O)[C@@H](NC(=O)[C@@H](NC(C)=O)[C@@H](C)CC)[C@@H](C)O)C(N)=O` (Ac-ITA[X1][Ala(1H-tetrazol-5-yl)]E(OAll)-NH2), the inhibition at 100 µM with Plasmodium falciparum [5] was 2%. Moreover, the pIC50 in [6] was 5.91; in data set [7], 4.61.
On to `C=CCOC(=O)CC[C@H](NC(=O)[C@H](CC(=O)O)NC(=O)C(=O)[C@H](C)NC(=O)[C@H](C)NC(=O)[C@@H](NC(=O)[C@H](CC1CCCCC1)NC(C)=O)[C@@H](C)O)C(N)=O` (Ac-[Cha]TA[X1]DE(OAll)-NH2), for which the ΔTm in data set [9] turned out to be 6.8 °C. Besides, in the data set on Plasmodium falciparum [5], the inhibition result was “inactive”. In addition, the pIC50 in [6] was 5.39; in data set [7], 4.46. In data set [8], the Ratio IC50 is 9.
Turning to `C=CCOC(=O)CC[C@H](NC(=O)[C@H](CC(=O)O)NC(=O)C(=O)[C@H](C)NC(=O)[C@H](C)NC(=O)[C@@H](NC(=O)[C@@H](NC(C)=O)C1CCCCC1)[C@@H](C)O)C(N)=O` (Ac-[Chg]TA[X1]DE(OAll)-NH2), in the data set with Plasmodium falciparum [5], the inhibition at 100 µM worked out at 13%. Besides, the pIC50 was 6.70 in data set [6] and 5.71 in data set [7]. The Ratio IC50 in data set [8] was 9.
Turning to `CC(=O)N[C@H](C(=O)N[C@H](C(=O)N[C@@H](C)C(=O)N[C@@H](C)C(=O)C(=O)N[C@@H](CC(=O)O)C(N)=O)[C@@H](C)O)C1CCCC1` (Ac-[Gly(cPent)]TA[X1]D-NH2), the T1/2 in [2] was 20 min. Besides, the K in data set [4] came out at 0.034 min⁻¹. Further, in the data set on Plasmodium falciparum [5], the inhibition at 100 µM is 32%. Besides, the values for the pIC50 in data set [6] and in [7] were 7.00 and 6.26, respectively.
`CC(=O)N[C@H](C(=O)N[C@H](C(=O)N[C@@H](C)C(=O)N[C@@H](C)C(=O)C(=O)N[C@@H](CC(=O)O)C(=O)N[C@@H](CCC(=O)O)C(N)=O)[C@@H](C)O)C1CCCC1` (Ac-[Gly(cPent)]TA[X1]DE-NH2): the inhibition entry with Plasmodium falciparum [5] was “inactive”. The pIC50 in data set [6] is 7.52; in data set [7] it was 7.06.
As to `CC[C@H](C)[C@H](NC(=O)[C@H](CC(=O)O)NC(=O)C(=O)[C@H](C)NC(=O)[C@H](C)NC(=O)[C@@H](NC(=O)[C@@H](NC(C)=O)C1CCCC1)[C@@H](C)O)C(N)=O` (Ac-[Gly(cPent)]TA[X1]DI-NH2), in the data set with Plasmodium falciparum [5], the inhibition at 100 µM was 99.8%. Also, in the data set on Plasmodium falciparum [10], the inhibition at 25 µM is 25%. In addition, the negative-log IC50 (pIC50) is 7.85 in [6] and 7.77 in [7].
For the compound `C=CCOC(=O)CC[C@H](NC(=O)[C@H](CO)NC(=O)C(=O)[C@H](C)NC(=O)[C@H](C)NC(=O)[C@@H](NC(=O)[C@@H](NC(C)=O)C1CCCC1)[C@@H](C)O)C(N)=O` (Ac-[Gly(cPent)]TA[X1]SE(OAll)-NH2), in the data set with Plasmodium falciparum [5], the inhibition at 100 µM stood at 11%. The pIC50 was 4.96 in [6] and 4.49 in data set [7].
For `C=CCOC(=O)CC[C@H](NC(=O)[C@@H](NC(=O)C(=O)[C@H](C)NC(=O)[C@H](C)NC(=O)[C@@H](NC(=O)[C@@H](NC(C)=O)C1CCCC1)[C@@H](C)O)C(C)(C)C(=O)O)C(N)=O` (Ac-[Gly(cPent)]TA[X1][Asp(3,3-Me2)]E(OAll)-NH2), in that order: 3%, 6.74 and 5.99.
The like results for `C=CCOC(=O)CC[C@H](NC(=O)[C@H](CC(=O)O)NC(=O)C(=O)[C@H](C)NC(=O)[C@H](C)NC(=O)[C@H](Cc1ccc(O)cc1)NC(=O)[C@@H](NC(C)=O)C1CCCC1)C(N)=O` (Ac-[Gly(cPent)]YA[X1]DE(OAll)-NH2) were, in that order, 44%, 7.60 and 6.82.
With `C=CCOC(=O)CC[C@H](NC(=O)[C@H](CC(=O)O)NC(=O)C(=O)[C@H](C)NC(=O)[C@H](C)NC(=O)[C@@H](NC(=O)[C@@H](NC(C)=O)C1CCCC1)C1CCCC1)C(N)=O` (Ac-[Gly(cPent)][Gly(cPent)]A[X1]DE(OAll)-NH2), the inhibition at 100 µM in the data set on Plasmodium falciparum [5] was determined as 46%. In addition, the inhibition at 25 µM in the data set with Plasmodium falciparum [10] stood at 6%. In addition, the figures for the pIC50 in [6] and in data set [7] were 7.10 and 7.00, respectively. Further, the Ratio IC50 in data set [8] is 1.25.
Turning to `C=CCOC(=O)CC[C@H](NC(=O)[C@H](CC(=O)O)NC(=O)C(=O)[C@H](C)NC(=O)[C@H](C)NC(=O)[C@@H](NC(=O)[C@@H](NC(C)=O)c1ccccc1)[C@@H](C)O)C(N)=O` (Ac-[Phg]TA[X1]DE(OAll)-NH2), the inhibition at 100 µM in the data set on Plasmodium falciparum [5] was 9%. Further, the pIC50 in [6] is 6.66.
As for `C=CCOC(=O)CC[C@H](NC(=O)[C@H](CC(=O)O)NC(=O)C(=O)[C@H](C)NC(=O)[C@H](C)NC(=O)[C@@H](NC(=O)[C@@H](NC(C)=O)C(C)(C)C)[C@@H](C)O)C(N)=O` (Ac-[Tle]TA[X1]DE(OAll)-NH2), the inhibition at 100 µM in the data set on Plasmodium falciparum [5] was found to be 4%. Moreover, the pIC50 in [6] was 6.68.
On to `C=CCOC(=O)CC[C@H](NC(=O)[C@H](CC(=O)O)NC(=O)C(=O)[C@H](C)NC(=O)[C@H](C)NC(=O)[C@@H](NC(=O)[C@H](CC(C)(C)C)NC(C)=O)[C@@H](C)O)C(N)=O` (Ac-[tBuAla]TA[X1]DE(OAll)-NH2), for which the inhibition entry in the data set with Plasmodium falciparum [5] is “inactive”. Further, in [6], the pIC50 is 6.41.
For `CC[C@H](C)[C@H](NC(=O)[C@H](CCCCN)NC(=O)CCC(C)C)C(=O)N[C@H](C(=O)N[C@@H](C)C(=O)N[C@@H](CCC(N)=O)C(=O)C(=O)N[C@@H](CC(=O)O)C(=O)N[C@@H](CC(=O)O)C(=O)N[C@@H](CCC(N)=O)C(=O)N[C@@H](CCC(N)=O)C(N)=O)[C@@H](C)O` ({Pentanoyl(4-Me)}-KITA[X3]DDQQ-NH2), the pKi in [11] is 5.00.

Broadly, the pIC50 is the IC50 on a negative log10 scale, so that one unit is a factor of ten. A word on the inhibition: it is how much of the control response was suppressed. As a reminder, the ΔTm is the shift of the melting midpoint relative to a reference. Broadly, the pKi is −log10 of the Ki, conventionally taken in molar units.

These data come from ChEMBL document CHEMBL5512639, “Insights from structure-activity relationships and the binding mode of peptidic α-ketoamide inhibitors of the malaria drug target subtilisin-like SUB1” (Eur J Med Chem, 2024).
